{
  "source": "ChEMBL document CHEMBL1122624",
  "about": "“Activity of novel aminocannabinoids in baboons” (J Med Chem, 1984)",
  "format_in_all_cases": "functional, organism-based",
  "key": {"Cercopithecidae [1]": {"system": "Cercopithecidae", "experiment": "Induction of yawning and scratching was determined in Baboons at a dose 1.0 mg/kg; absent", "parameters": "dose 1 mg/kg", "in_short": "(§1)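 Male or female baboons were given a single injection, with two animals per dose level. The same animals received the solvent alone 1 week later. Behaviour was scored by observation, including yawning, body scratching, motor activity, ptosis, posture and responsiveness.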"}, "Cercopithecidae [2]": {"system": "Cercopithecidae", "experiment": "Psychotropic effects in Baboons at a dose 1.0 mg/kg; - = no change", "parameters": "dose 1 mg/kg", "in_short": "as §1"}, "Cercopithecidae [3]": {"system": "Cercopithecidae", "experiment": "Induction of yawning and scratching was determined in Baboons at a dose 2.0 mg/kg; absent", "parameters": "dose 2 mg/kg", "in_short": "as §1"}, "Cercopithecidae [4]": {"system": "Cercopithecidae", "experiment": "Psychotropic effects in Baboons at a dose 2.0 mg/kg; + = drowsiness, decreased motor activity, occasional partial ptosis, occasional head drop", "parameters": "dose 2 mg/kg", "in_short": "as §1"}, "Cercopithecidae [5]": {"system": "Cercopithecidae", "experiment": "Psychotropic effects in Baboons at a dose 5.0 mg/kg; - = no change", "parameters": "dose 5 mg/kg", "in_short": "as §1"}, "Cercopithecidae [6]": {"system": "Cercopithecidae", "experiment": "Induction of yawning and scratching was determined in Baboons at a dose 10.0 mg/kg; present", "parameters": "dose 10 mg/kg", "in_short": "as §1"}, "Cercopithecidae [7]": {"system": "Cercopithecidae", "experiment": "Induction of yawning and scratching was determined in Baboons at a dose 2.0 mg/kg; present", "parameters": "dose 2 mg/kg", "in_short": "as §1"}, "Cercopithecidae [8]": {"system": "Cercopithecidae", "experiment": "Induction of yawning and scratching was determined in Baboons at a dose 5.0 mg/kg; present", "parameters": "dose 5 mg/kg", "in_short": "as §1"}, "Cercopithecidae [9]": {"system": "Cercopithecidae", "experiment": "Psychotropic effects in Baboons at a dose 2.0 mg/kg; - = no change", "parameters": "dose 2 mg/kg", "in_short": "as §1"}, "Cercopithecidae [10]": {"system": "Cercopithecidae", "experiment": "Psychotropic effects in Baboons at a dose 10.0 mg/kg; - = no change", "parameters": "dose 10 mg/kg", "in_short": "as §1"}, "Cercopithecidae [11]": {"system": "Cercopithecidae", "experiment": "Induction of yawning and scratching was determined in Baboons at a dose 5.0 mg/kg; absent", "parameters": "dose 5 mg/kg", "in_short": "as §1"}, "Cercopithecidae [12]": {"system": "Cercopithecidae", "experiment": "Psychotropic effects in Baboons at a dose 5.0 mg/kg; +/- = tranquility", "parameters": "dose 5 mg/kg", "in_short": "as §1"}, "Cercopithecidae [13]": {"system": "Cercopithecidae", "experiment": "Psychotropic effects in baboons at a dose 10.0 mg/kg;+/- = tranquility", "parameters": "dose 10 mg/kg", "in_short": "as §1"}, "Cercopithecidae [14]": {"system": "Cercopithecidae", "experiment": "Induction of yawning and scratching was determined in Baboons at a dose 10.0 mg/kg; absent", "parameters": "dose 10 mg/kg", "in_short": "as §1"}, "Cercopithecidae [15]": {"system": "Cercopithecidae", "experiment": "Induction of yawning and scratching was determined in Baboons at a dose 4.0 mg/kg; absent", "parameters": "dose 4 mg/kg", "in_short": "as §1"}, "Cercopithecidae [16]": {"system": "Cercopithecidae", "experiment": "Psychotropic effects in Baboons at a dose 4.0 mg/kg; - = no change", "parameters": "dose 4 mg/kg", "in_short": "as §1"}, "Cercopithecidae [17]": {"system": "Cercopithecidae", "experiment": "Psychotropic effects in baboons at a dose 10.0 mg/kg; +/- = tranquility", "parameters": "dose 10 mg/kg", "in_short": "as §1"}, "Cercopithecidae [18]": {"system": "Cercopithecidae", "experiment": "Induction of yawning and scratching was determined in Baboons at a dose 0.5 mg/kg; absent", "parameters": "dose 0.5 mg/kg", "in_short": "as §1"}, "Cercopithecidae [19]": {"system": "Cercopithecidae", "experiment": "Psychotropic effects in Baboons at a dose 0.05 mg/kg; + = drowsiness, decreased motor activity, occasional partial ptosis, occasional head drop", "parameters": "dose 0.05 mg/kg", "in_short": "as §1"}, "Cercopithecidae [20]": {"system": "Cercopithecidae", "experiment": "Induction of yawning and scratching was determined in Baboons at a dose 0.05 mg/kg; absent", "parameters": "dose 0.05 mg/kg", "in_short": "as §1"}, "Cercopithecidae [21]": {"system": "Cercopithecidae", "experiment": "Psychotropic effects in baboons at a dose 0.5 mg/kg; +++ = severe stupor and ataxia, full ptosis, immobility, crouched posture lasting for more than 3 h, and absence of reaction to external stimuli", "parameters": "dose 0.5 mg/kg", "in_short": "as §1"}, "Cercopithecidae [22]": {"system": "Cercopithecidae", "experiment": "Induction of yawning and scratching was determined in Baboons at a dose 0.1 mg/kg; absent", "parameters": "dose 0.1 mg/kg", "in_short": "as §1"}, "Cercopithecidae [23]": {"system": "Cercopithecidae", "experiment": "Psychotropic effects in Baboons at a dose 0.1 mg/kg; ++ = stupor, ataxia, suppression of motor activity, full ptosis, typical crouched posture (thinker position) kept for up to 3 h", "parameters": "dose 0.1 mg/kg", "in_short": "as §1"}, "Cercopithecidae [24]": {"system": "Cercopithecidae", "experiment": "Psychotropic effects in Baboons at a dose 0.5 mg/kg; ++ = stupor, ataxia, suppression of motor activity, full ptosis, typical crouched posture (thinker position) kept for up to 3 h", "parameters": "dose 0.5 mg/kg", "in_short": "as §1"}, "Cercopithecidae [25]": {"system": "Cercopithecidae", "experiment": "Psychotropic effects in Baboons at a dose 1.0 mg/kg; +++ = severe stupor and ataxia, full ptosis, immobility, crouched posture lasting for more than 3 h, and absence of reaction to external stimuli", "parameters": "dose 1 mg/kg", "in_short": "as §1"}, "Cercopithecidae [26]": {"system": "Cercopithecidae", "experiment": "Psychotropic effects in Baboons at a dose 0.1 mg/kg; +/- = tranquility", "parameters": "dose 0.1 mg/kg", "in_short": "as §1"}},
  "note": "Active and inactive are the calls of the source. The calls are words filed in the database; no cut-off is given here.",
  "data": [
    {"smiles": "CCCCCc1cc(O)c2c(c1)OC(C)(C)[C@@H]1CC[C@H](C)CC21", "note": "(stereo partly drawn)", "values": [
      {"measurement": "Activity", "setting": "Cercopithecidae [1]", "value": "inactive"},
      {"measurement": "Activity", "setting": "Cercopithecidae [2]", "value": "inactive"},
      {"measurement": "Activity", "setting": "Cercopithecidae [3]", "value": "inactive"},
      {"measurement": "Activity", "setting": "Cercopithecidae [4]", "value": "drowsiness, decreased motor activity, occasional partial ptosis, occasional head drop"}
    ]},
    {"smiles": "CCCCCc1cc(O)c2c(c1)OC(C)(C)[C@@H]1CC[C@H](CN(C)C)CC21", "note": "(stereo partly drawn)", "values": [
      {"measurement": "Activity", "setting": "Cercopithecidae [5]", "value": "inactive"},
      {"measurement": "Activity", "setting": "Cercopithecidae [6]", "value": "present"},
      {"measurement": "Activity", "setting": "Cercopithecidae [7]", "value": "present"},
      {"measurement": "Activity", "setting": "Cercopithecidae [8]", "value": "present"},
      {"measurement": "Activity", "setting": "Cercopithecidae [9]", "value": "inactive"},
      {"measurement": "Activity", "setting": "Cercopithecidae [10]", "value": "inactive"}
    ]},
    {"smiles": "CCCCCc1cc(O)c2c(c1)OC(C)(C)[C@@H]1CCC(CNC)CC21", "note": "(stereo partly drawn)", "values": [
      {"measurement": "Activity", "setting": "Cercopithecidae [11]", "value": "inactive"},
      {"measurement": "Activity", "setting": "Cercopithecidae [12]", "value": "+/-"},
      {"measurement": "Activity", "setting": "Cercopithecidae [13]", "value": "+/-"},
      {"measurement": "Activity", "setting": "Cercopithecidae [14]", "value": "inactive"},
      {"measurement": "Activity", "setting": "Cercopithecidae [3]", "value": "inactive"},
      {"measurement": "Activity", "setting": "Cercopithecidae [9]", "value": "inactive"}
    ]},
    {"smiles": "CCCCCc1cc(O)c2c(c1)OC(C)(C)[C@@H]1CCC(CN(C)C)CC21", "note": "(stereo partly drawn)", "values": [
      {"measurement": "Activity", "setting": "Cercopithecidae [15]", "value": "inactive"},
      {"measurement": "Activity", "setting": "Cercopithecidae [16]", "value": "inactive"},
      {"measurement": "Activity", "setting": "Cercopithecidae [3]", "value": "inactive"},
      {"measurement": "Activity", "setting": "Cercopithecidae [9]", "value": "inactive"}
    ]},
    {"smiles": "CCCCCc1cc(O)c2c(c1)OC(C)(C)[C@@H]1CC[C@H](CNC)CC21", "note": "(stereo partly drawn)", "values": [
      {"measurement": "Activity", "setting": "Cercopithecidae [17]", "value": "+/-"},
      {"measurement": "Activity", "setting": "Cercopithecidae [5]", "value": "inactive"},
      {"measurement": "Activity", "setting": "Cercopithecidae [6]", "value": "present"},
      {"measurement": "Activity", "setting": "Cercopithecidae [7]", "value": "present"},
      {"measurement": "Activity", "setting": "Cercopithecidae [8]", "value": "present"},
      {"measurement": "Activity", "setting": "Cercopithecidae [9]", "value": "inactive"}
    ]},
    {"smiles": "CCCCCc1cc(O)c2c(c1)OC(C)(C)[C@@H]1CC=C(C)C[C@@H]21", "values": [
      {"measurement": "Activity", "setting": "Cercopithecidae [18]", "value": "inactive"},
      {"measurement": "Activity", "setting": "Cercopithecidae [19]", "value": "Weak activity"},
      {"measurement": "Activity", "setting": "Cercopithecidae [20]", "value": "inactive"},
      {"measurement": "Activity", "setting": "Cercopithecidae [21]", "value": "Active"},
      {"measurement": "Activity", "setting": "Cercopithecidae [22]", "value": "inactive"},
      {"measurement": "Activity", "setting": "Cercopithecidae [23]", "value": "Active"}
    ]},
    {"smiles": "CCCCCc1cc(O)c2c(c1)OC(C)(C)[C@@H]1CC[C@@H](C)CC21", "note": "(stereo partly drawn)", "values": [
      {"measurement": "Activity", "setting": "Cercopithecidae [24]", "value": "severe stupor and ataxia, full ptosis, immobility, crouched posture lasting for more than 3 h, and absence of reaction to external stimuli"},
      {"measurement": "Activity", "setting": "Cercopithecidae [18]", "value": "inactive"},
      {"measurement": "Activity", "setting": "Cercopithecidae [1]", "value": "inactive"},
      {"measurement": "Activity", "setting": "Cercopithecidae [22]", "value": "inactive"},
      {"measurement": "Activity", "setting": "Cercopithecidae [25]", "value": "severe stupor and ataxia, full ptosis, immobility, crouched posture lasting for more than 3 h, and absence of reaction to external stimuli"},
      {"measurement": "Activity", "setting": "Cercopithecidae [26]", "value": "+/-"}
    ]}
  ]
}
